PubChem BioAssay
Inconclusive results are not listed.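 Rule for the calls, unless noted: active = viability increase at or above a cutoff of the median across tested compounds plus 3 SD (cut at about 8.5% in these data, passing the limit was not always enough); inconclusive = some gains above the cutoff, reason not given; inactive = the rest.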

Experiments:
[1] = S. cerevisiae growth inhibition in permissive medium (OD615), pilot counter-assay for S. cerevisiae lifespan shortening project, permissive growth control (AID 705;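 active = growth inhibition above 25% in both replicates, a cutoff set 3 SD above the mean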); settings: OD615, 24 h, at 10 µM, hits give high values
Method in brief: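 System: S. cerevisiae with engineered DeaD lifespan system / Measured by: absorbance (optical density) at 615 nm / Read-out: reduction in yeast growth (OD615) / Times: 4 h cell pre-growth, 24 h exposure at 30 °C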

[2] = S. cerevisiae growth inhibition in restrictive medium, OD615, pilot screen, restrictive growth control, yeast lifespan reduction project (AID 706;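 active = growth inhibition above a set limit, 3 SD over mean compound inhibition, in both replicates, cut at about 43% in these data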;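 note: modified DeaD lifespan yeast strain shifted to restrictive glucose medium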); settings: OD615, 48 h, at 10 µM, hits give high values
Method in brief: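 System: Engineered S. cerevisiae DeaD strain | Buffer or medium: Glucose-based CSMM-D restrictive medium | Schedule: 4 h pre-incubation, 48 h exposure at 30 °C | Technique: Optical density at 615 nm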

[3] = doxorubicin toxicity protection in MRP-1 cells – H69AR cells, CellTiter-Glo, duplicate, MRP-1 activator project, pilot screen (AID 807); settings: H69AR viability with doxorubicin, CellTiter-Glo luminescence; at 10 µM; hits give high values;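 note: compound pretreatment 18-22 h then 72 h combined with doxorubicin; 0% = doxorubicin alone and 100% = vehicle without doxorubicin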
[4] = viability of HCT116 without oncogenic beta-catenin – human colon tumor cells, pilot screen (AID 823;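 active = cell viability at or below a set limit in both duplicate runs, the limit being the all-compound median minus 4 SD, cut at about 23% in these data, passing the limit was not always enough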;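 note: 0% = wells killed by 20 µM Hyamine and 100% = untreated DMSO cell wells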); settings: HCT116 beta-catenin knockout viability, CellTiter-Glo, 60 h; at 10 µM; hits give low values
[5] = viability of PTEN-null HCT116 cells – cell-based, HCT116 clonal line, CellTiter-Glo, pilot screen (AID 824;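 active = viability at or below 27.92% in each of two runs, the all-compound median minus 4 SD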;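 note: 0% = 20 µM Hyamine control and 100% = vehicle cell control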); settings: HCT116 PTEN-deleted viability, 60 h, at 10 µM, hits give low values
[6] = RAM pathway blockade in budding yeast – dse1pr::URA3 reporter, 5-FOA selection, pilot screen (AID 869;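 active = inhibition over a set limit, the all-compound mean plus 3 SD, in both replicate runs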;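 note: 0% = DMSO wells with no growth and 100% = 10 µM 1-NA-PP1 with full growth; RAM network block rescues cells from 5-FOA so hits raise OD615 growth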); settings: S. cerevisiae dse1pr::URA3 5-FOA growth, OD615, 2 d; at 10 µM; hits give high values; strain carries analog-sensitive mutant Cbk1 kinase
[7] = RAM signaling pathway blockade in yeast – S. cerevisiae, Pdr1DBD-CYC8 efflux-inhibited sensitized strain, primary screen (AID 1298;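 active = RAM network inhibition above 8.4% in each of two replicates, 3 SD over the compound average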;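 note: 0% = DMSO untreated cells without growth and 100% = 10 µM 1-NA-PP1 full growth; higher means more yeast growth rescued from 5-FOA killing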); settings: S. cerevisiae cbk1-as DSE1-URA3 strain, 5-FOA growth OD615, 2 d; at 50 µM; hits give high values

CC1CCc2nn(CC(=O)N3CCCCCC3)cc2C1 (stereo not drawn)
inactive: growth inhibition [1] -3.02% | growth inhibition [2] 1.8% | viability increase [3] -0.62% | viability [4] 100% | viability [5] 91.4% | inhibition [6] 1.23% | RAM network inhibition [7] 1.06%

CCOC(=O)Cc1csc(NC(=O)CN(C)S(=O)(=O)c2cccc3cccnc23)n1
inactive: growth inhibition [1] -11.1% | growth inhibition [2] -7.54% | viability increase [3] -4.61% | viability [4] 93.5% | viability [5] 81.7% | inhibition [6] 1.14% | RAM network inhibition [7] 4.44%

CCOC(=O)c1c(N)sc(C(=O)N2CCCCCC2)c1C
inactive: growth inhibition [1] -20.4% | growth inhibition [2] -21.8% | viability increase [3] 0.25% | viability [4] 96.7% | viability [5] 91.2% | inhibition [6] -0.305% | RAM network inhibition [7] -0.21%

CC1CCCN(c2ncnc3c2cnn3-c2ccc(Cl)cc2)C1 (stereo not drawn)
inactive: growth inhibition [1] -6.17% | growth inhibition [2] -16.3% | viability increase [3] 0.48% | viability [4] 76% | viability [5] 79.3% | inhibition [6] -1.04% | RAM network inhibition [7] 4.37%

COC(=O)COC(=O)CC(CC(N)=O)c1ccccc1 (stereo not drawn)
inactive: growth inhibition [1] -8.58% | growth inhibition [2] -0.775% | viability increase [3] -0.29% | viability [4] 95% | viability [5] 102% | inhibition [6] 2.13% | RAM network inhibition [7] 3.07%

Cc1cc2ncn(C(=O)c3c(-c4c(Cl)cccc4Cl)noc3C)c2cc1C
inactive: growth inhibition [1] 0.3% | growth inhibition [2] 5.04% | viability increase [3] -3.42% | viability [4] 95.5% | viability [5] 94.5% | inhibition [6] 1.99% | RAM network inhibition [7] 8.25%

O=C(c1cccc(S(=O)(=O)N2CCCC2)c1)c1cccc(S(=O)(=O)N2CCCC2)c1
inactive: growth inhibition [1] -6.99% | growth inhibition [2] -7.98% | viability increase [3] -1.22% | viability [4] 60.7% | viability [5] 56.5% | inhibition [6] 1.09% | RAM network inhibition [7] 5.82%

Cc1nnc(SCC(=O)NC(C)c2ccccc2)[nH]c1=O (stereo not drawn)
inactive: growth inhibition [1] -10.9% | growth inhibition [2] -9.25% | viability increase [3] -1.16% | viability [4] 101% | viability [5] 99.3% | inhibition [6] 4.54% | RAM network inhibition [7] 5.85%

CC(=O)Oc1ccc(N2C(=O)CC(N3CCOCC3)C2=O)cc1 (stereo not drawn)
inactive: growth inhibition [1] 2.42% | growth inhibition [2] 15% | viability increase [3] -0.57% | viability [4] 103% | viability [5] 99.9% | inhibition [6] 0.405% | RAM network inhibition [7] 0.46%

O=C(O)CSCC(=O)c1ccccc1
inactive: growth inhibition [1] -6.96% | growth inhibition [2] -1.74% | viability increase [3] 0.58% | viability [4] 107% | viability [5] 101% | inhibition [6] 1.15% | RAM network inhibition [7] -0.89%

CC(=O)Nc1ccc(OC/C=C(\C)Cl)cc1
inactive: growth inhibition [1] -16.6% | growth inhibition [2] -7.54% | viability increase [3] -1.2% | viability [4] 101% | viability [5] 101% | inhibition [6] 0.895% | RAM network inhibition [7] 2.95%

Cn1c(=O)c2c(nc(SCCN3CCOCC3)n2Cc2ccc(Cl)cc2)n(C)c1=O
inactive: growth inhibition [1] -5.34% | growth inhibition [2] 16.6% | viability increase [3] -3.32% | viability [4] 87.8% | viability [5] 84.1% | inhibition [6] 2.31% | RAM network inhibition [7] -0.47%

CCCCN(CC)CCNC(=O)c1cc2c(=O)n(C)c3ccccc3c2n1C
inactive: growth inhibition [1] 2.65% | growth inhibition [2] -6.07% | viability increase [3] -5.86% | viability [4] 49% | viability [5] 48.6% | inhibition [6] 0.8% | RAM network inhibition [7] 0.41%

Cc1cc(C)c(C)c(OCC(=O)NCCN(C)C)c1
inactive: growth inhibition [1] -11.6% | growth inhibition [2] -3.56% | viability increase [3] -1.08% | viability [4] 91% | viability [5] 91.3% | inhibition [6] 0.79% | RAM network inhibition [7] 0.26%

CC(=O)c1ccc(NC(=O)CSc2nc3nc(C)cc(C)n3n2)cc1
inactive: growth inhibition [1] -20.6% | growth inhibition [2] -8.37% | viability increase [3] -1.88% | viability [4] 101% | viability [5] 93.9% | inhibition [6] 2.34% | RAM network inhibition [7] 2.78%

CC(=O)c1cc(F)c(N2CCN(CCC#N)CC2)cc1C
inactive: growth inhibition [1] -3.07% | growth inhibition [2] -19.6% | viability increase [3] -0.38% | viability [4] 105% | viability [5] 81.3% | inhibition [6] 0.35% | RAM network inhibition [7] 0.47%

O=c1oc(-c2cccs2)nc2sc3c(c12)CCCCC3
inactive: growth inhibition [1] -8.22% | growth inhibition [2] -6.44% | viability increase [3] 1.51% | viability [4] 89% | viability [5] 80.3% | inhibition [6] 1.86% | RAM network inhibition [7] 4.13%

Cc1cc(C(=O)N2CCN(Cc3ccc4c(c3)OCO4)CC2)on1
inactive: growth inhibition [1] -6.71% | growth inhibition [2] -10.4% | viability increase [3] 0.9% | viability [4] 97.2% | viability [5] 105% | inhibition [6] 1.79% | RAM network inhibition [7] 2.8%

O=C(Nc1ccccc1Cl)N1CCN(c2ccc3nnc(-c4ccccc4)n3n2)CC1
inactive: growth inhibition [1] 6.99% | growth inhibition [2] 29.4% | viability increase [3] -4.19% | viability [4] 79.4% | viability [5] 74.8% | inhibition [6] 0.435% | RAM network inhibition [7] 2.07%

CCCn1cnc2cc(NCc3ccccn3)ccc21
inactive: growth inhibition [1] -5.07% | growth inhibition [2] 8.03% | viability increase [3] -2.58% | viability [4] 98.5% | viability [5] 100% | inhibition [6] 2.06% | RAM network inhibition [7] -2.3%

Cc1ccc(CCNC(=O)C2CCCN(S(=O)(=O)c3c(C)noc3/C=C/N(C)C)C2)cc1 (stereo not drawn)
inactive: growth inhibition [1] -1.76% | growth inhibition [2] 6.26% | viability increase [3] -1.67% | viability [4] 88.1% | viability [5] 74.1% | inhibition [6] 1.85% | RAM network inhibition [7] 1.68%

c1ccc(-c2cnnc(N3CCCCC3)n2)cc1
inactive: growth inhibition [1] -4.88% | growth inhibition [2] 8.84% | viability increase [3] -1.75% | viability [4] 102% | viability [5] 97.4% | inhibition [6] 0.13% | RAM network inhibition [7] 5.69%

CCc1nc(SCC(=O)Nc2ccc(C(=O)O)cc2)n[nH]1
inactive: growth inhibition [1] 11.2% | growth inhibition [2] 0.705% | viability increase [3] -1.05% | viability [4] 94.7% | viability [5] 98.4% | inhibition [6] -0.24% | RAM network inhibition [7] -2.73%

COc1ccc(NC(=O)NCCCN2CCCC2=O)cc1
inactive: growth inhibition [1] -2.73% | growth inhibition [2] 8.62% | viability increase [3] 0.12% | viability [4] 105% | viability [5] 103% | inhibition [6] 0.945% | RAM network inhibition [7] -0.16%
